# From ChEMBL document CHEMBL1158389, “Highly twisted adamantyl arotinoids: synthesis, antiproliferative effects and RXR transactivation profiles” (Eur J Med Chem, 2009)
# pEC50: −log10 of the molar value. Active and inactive are the calls of the source. The rule behind the calls is not given here.
# How the values were obtained:
# T47D = assay: Antiproliferative activity against human T47D cells at 4 uM after 48 hrs by MTT assay; format: functional
# Method in brief: (§1)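 Epithelial cancer lines came from ATCC and were seeded the day before in complete medium: PC-3, SkOV3 and A549 at 3,000/well; MiaPaCa-2 and BxPC-3 at 4,000; T-47D and MDA-MB-468 at 5,000. Medium was switched to 0.5% FBS just before exposure to 4 μM. Read-out was MTT (4 h, 37 °C), SDS/HCl solubilisation, A595 minus cell-free blank. Growth inhibition was taken versus DMSO (≤0.1% v/v) controls, ≥2 experiments in triplicate.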
# [1] = biological target: T1, Retinoic acid receptor RXR-alpha (Mus musculus) (UniProt P28700); assay: Transactivation of Gal4-LBD fused mouse RXRalpha (218 to 467) transfected in african green monkey CV1 cells assessed as luciferase activity at 2 uM after 6 hrs by Dual-light chemiluminescent assay relative to 9-cis-retinoic acid; format: cell-based; settings: CV-1
# T1 sequence (whole entry): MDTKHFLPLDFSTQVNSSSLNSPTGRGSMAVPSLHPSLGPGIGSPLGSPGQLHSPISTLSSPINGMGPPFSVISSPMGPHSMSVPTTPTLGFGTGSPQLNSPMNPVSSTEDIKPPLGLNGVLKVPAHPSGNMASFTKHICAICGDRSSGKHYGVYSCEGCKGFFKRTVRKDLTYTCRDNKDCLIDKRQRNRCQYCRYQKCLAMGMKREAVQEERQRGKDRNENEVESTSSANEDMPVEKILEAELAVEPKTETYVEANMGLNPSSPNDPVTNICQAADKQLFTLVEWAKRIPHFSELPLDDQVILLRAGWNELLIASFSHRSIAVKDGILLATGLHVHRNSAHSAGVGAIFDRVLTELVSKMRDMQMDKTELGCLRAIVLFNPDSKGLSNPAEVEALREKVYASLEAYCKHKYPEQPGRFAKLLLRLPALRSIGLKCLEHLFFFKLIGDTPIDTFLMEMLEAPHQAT
# Method in brief: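 Transfected CV-1 cells carried Gal4-LBD constructs: hRARα 156–462, hRARβ 169–448, hRARγ 178–454 or mRXRα 218–467. Transfection used 10 ng Gal4-LBD, 100 ng UAS-luciferase and 25 ng β-gal vector. After 16 h the medium was changed to 5% charcoal-treated FBS. Cells were stimulated with 2 μM analog for 6 h (RARα, RARβ, RXRα) or 20 h (RARγ). Reference agonists were 1 μM atRA (RARα) and 1 μM 9cRA (RXRα). Luciferase and β-galactosidase were read by chemiluminescence.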
# [2] = biological target: T2, Retinoic acid receptor alpha (Homo sapiens) (UniProt P10276); assay: Inhibition of transactivation activity of Gal4-LBD fused human RARalpha (156 to 454) transfected in atRA-stimulated african green monkey CV1 cells at 0.2 uM after 6 hrs by Dual-light chemiluminescent assay; format: cell-based; settings: CV-1, 0.2 uM
# T2 sequence (whole entry): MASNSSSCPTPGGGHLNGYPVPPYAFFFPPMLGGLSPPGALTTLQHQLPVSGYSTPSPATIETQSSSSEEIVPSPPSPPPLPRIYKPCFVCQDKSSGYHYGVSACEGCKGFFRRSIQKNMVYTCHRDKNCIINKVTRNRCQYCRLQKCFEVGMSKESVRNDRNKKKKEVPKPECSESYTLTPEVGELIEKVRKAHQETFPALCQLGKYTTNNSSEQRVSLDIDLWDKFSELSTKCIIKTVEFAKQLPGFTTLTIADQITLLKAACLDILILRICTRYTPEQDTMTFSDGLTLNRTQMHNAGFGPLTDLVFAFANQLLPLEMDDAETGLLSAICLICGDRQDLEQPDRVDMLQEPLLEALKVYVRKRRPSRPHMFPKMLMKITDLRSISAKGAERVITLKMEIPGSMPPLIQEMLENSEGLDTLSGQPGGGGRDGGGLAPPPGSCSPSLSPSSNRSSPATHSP
# Method in brief: (§2)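 Gal4 DBD (1–147) was fused to hRARα (156–462) or hRARβ (169–448) LBD. CV-1 cells (20,000/well) were co-transfected with 10 ng Gal4-LBD, 100 ng UAS-luciferase and 25 ng β-gal vector. After 16 h the medium was replaced with medium containing 5% charcoal-treated FBS. Cells got atRA plus test compound at 10-, 40- or 200-fold excess (0.2, 0.8, 4 μM) for 6 h. Luciferase and β-galactosidase were read by chemiluminescence.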
# BXPC-3 = assay: Antiproliferative activity against human BxPC3 cells at 4 uM after 48 hrs by MTT assay; format: functional; settings: BXPC-3, 48 h; method in brief: as §1
# [3] = biological target: T3, Retinoic acid receptor beta (Homo sapiens) (UniProt P10826); assay: Inhibition of transactivation activity of Gal4-LBD fused human RARbeta (169 to 448) transfected in atRA-stimulated african green monkey CV1 cells at 4 uM after 6 hrs by Dual-light chemiluminescent assay; format: cell-based; settings: CV-1; method in brief: as §2
# T3 sequence (whole entry): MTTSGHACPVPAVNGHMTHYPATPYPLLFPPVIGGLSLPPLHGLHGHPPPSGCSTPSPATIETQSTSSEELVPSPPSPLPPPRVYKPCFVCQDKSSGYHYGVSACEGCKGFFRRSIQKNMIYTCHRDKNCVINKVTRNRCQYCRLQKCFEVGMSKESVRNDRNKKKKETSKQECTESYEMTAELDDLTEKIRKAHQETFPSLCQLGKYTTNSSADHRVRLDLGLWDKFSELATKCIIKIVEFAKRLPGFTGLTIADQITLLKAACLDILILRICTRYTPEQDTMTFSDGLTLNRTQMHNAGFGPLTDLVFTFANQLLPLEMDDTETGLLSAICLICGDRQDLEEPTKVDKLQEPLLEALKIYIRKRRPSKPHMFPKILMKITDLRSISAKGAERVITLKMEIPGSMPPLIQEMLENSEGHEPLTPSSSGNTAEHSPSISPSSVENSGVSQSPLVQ
# [4] = biological target: T2, Retinoic acid receptor alpha (Homo sapiens); assay: Transactivation of Gal4-LBD fused human RARalpha (156 to 454) transfected in african green monkey CV1 cells assessed as luciferase activity at 2 uM after 6 hrs by Dual-light chemiluminescent assay; format: cell-based; settings: CV-1
# [5] = biological target: T1, Retinoic acid receptor RXR-alpha (Mus musculus); assay: Transactivation of Gal4-LBD fused mouse RXRalpha (218 to 467) transfected in african green monkey CV1 cells assessed as luciferase activity at 2 uM after 6 hrs by Dual-light chemiluminescent assay relative to LGD1069; format: cell-based; settings: CV-1
# A549 = assay: Antiproliferative activity against human A549 cells at 4 uM after 72 hrs by MTT assay; format: functional; settings: A549, 72 h; method in brief: as §1
# [6] = biological target: T4, Retinoic acid receptor RXR-alpha (Mus musculus, UniProt P28700); assay: Transactivation of Gal4-LBD fused mouse RXRalpha (218 to 467) transfected in african green monkey CV1 cells assessed as luciferase activity at after 6 hrs by Dual-light chemiluminescent assay; format: cell-based, CV-1
# T4 sequence (P28700 whole entry): T1 sequence (whole entry)
Compound,inhibition at 4 µM (T47D),Activity [1],inhibition [2],inhibition at 4 µM (BXPC-3),Activity [3],Activity [4],Activity [5],inhibition at 4 µM (A549),pEC50 [6]
COCCOCOc1cc(C)c(-c2ccc3cc(C(=O)O)ccc3c2Cl)cc1C12CC3CC(CC(C3)C1)C2,46.1%,45%,inactive,70.2%,inactive,inactive,45%,88.1%,6.18
COCCOCOc1cc(C)c(-c2ccc(CC(=O)O)cc2Cl)cc1C12CC3CC(CC(C3)C1)C2,27.6%,–,inactive,14%,inactive,inactive,–,7.9%,5.94
